Source: ChEMBL document CHEMBL1139553, “Synthesis of dehydroalanine fragments as thiostrepton side chain mimetics” (Bioorg Med Chem Lett, 2005)

Columns and labels:
Ribosome [1] = experiment: Inhibition of bacterial translation by blocking the function of the ribosomal GTPase center at 400 uM concentration; format: subcellular; settings: Escherichia coli
Outline: (§1)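 Translation inhibition was tested at a single compound concentration, since limited solubility ruled out dose-response data at higher concentrations. Percent inhibition is the mean of three replicate experiments per compound (±10%).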

Ribosome [2] = experiment: Inhibition of bacterial translation by blocking the function of the ribosomal GTPase center at 15 uM concentration; format: subcellular; settings: Escherichia coli; outline: as §1
Ribosome [3] = experiment: Inhibition of bacterial translation by blocking the function of the ribosomal GTPase center at 0.17 uM concentration; format: subcellular; settings: Escherichia coli; outline: as §1
Ribosome [4] = experiment: Inhibition of bacterial translation by blocking the function of the ribosomal GTPase center; format: subcellular, Escherichia coli
Ribosome [5] = experiment: Inhibition of bacterial translation by blocking the function of the ribosomal GTPase center at 150 uM concentration; format: subcellular; settings: Escherichia coli; outline: as §1

Row | SMILES | inhibition (Ribosome [1]) [%] | also measured
1 | C=C(NC(=O)c1ccccn1)C(=O)N[C@@H](COC(C)(C)C)C(=O)OC | 40 | 
2 | C=C(NC(=O)c1csc(-c2cccnc2)n1)C(=O)N[C@@H](Cc1c[nH]c2ccccc12)C(=O)OC |  | inhibition (Ribosome [2]): 20%
3 | C=C(NC(=O)C(=C)NC(=O)c1csc(C2=N[C@@H]3c4csc(n4)[C@H]4NC(=O)c5csc(n5)[C@H]([C@](C)(O)[C@@H](C)O)NC(=O)[C@H]5CSC(=N5)/C(=C/C)NC(=O)[C@H]([C@@H](C)O)NC(=O)c5csc(n5)[C@]3(CC2)NC(=O)[C@H](C)NC(=O)C(=C)NC(=O)[C@H](C)NC(=O)[C@H]([C@@H](C)CC)N[C@@H]2C=Cc3c([C@H](C)O)cc(nc3[C@H]2O)C(=O)O[C@@H]4C)n1)C(N)=O |  | inhibition (Ribosome [3]): 50%
4 | C=C(NC(=O)c1csc(-c2cccnc2)n1)C(=O)N[C@@H](Cc1cn(C(=O)OC(C)(C)C)c2ccccc12)C(=O)OC |  | IC50 (Ribosome [4]): 40 µM
5 | C=C(NC(=O)c1ccccn1)C(=O)N[C@@H](Cc1cn(C(=O)OC(C)(C)C)c2ccccc12)C(=O)OC |  | inhibition (Ribosome [5]): 20%
6 | C=C(NC(=O)c1csc(-c2cccnc2)n1)C(=O)N[C@@H](COC(C)(C)C)C(=O)OC | 30 | 
7 | C=C(NC(=O)c1csc(-c2ccncc2)n1)C(=O)N[C@@H](COC(C)(C)C)C(=O)OC |  | inhibition (Ribosome [5]): 5%
8 | C=C(NC(=O)c1cnccn1)C(=O)N1CCC[C@H]1C(=O)OC | 25 | 
9 | C=C(NC(=O)c1ccccn1)C(=O)N1CCC[C@H]1C(=O)OC | 4 | 
10 | C=C(NC(=O)c1cnccn1)C(=O)N[C@@H](Cc1cn(C(=O)OC(C)(C)C)c2ccccc12)C(=O)OC |  | inhibition (Ribosome [5]): 10%

Further lines, with some results ahead:

Row | inhibition (Ribosome [1]) [%] | SMILES | also measured
11 | 20 | C=C(NC(=O)c1csc(-c2cccnc2)n1)C(=O)N1CCC[C@H]1C(=O)OC | 
12 | 30 | C=C(NC(=O)c1cnccn1)C(=O)NC(=C)C(=O)OC | 
13 | 15 | C=C(NC(=O)c1cnccn1)C(=O)N[C@@H](COC(C)(C)C)C(=O)OC | 
